In publication PMC4600222 (Chemmedchem, 2015):

Columns and labels:
CVB3 Nancy (L1092) = assay: CPE inhibition in HeLa cells, CVB3 Nancy; assay type: cell-based, coxsackievirus B3; conditions: Enterovirus B, read-out: IC50, cytopathic effect of CVB3 Nancy
CVB3 97927 (I1092) = assay: CPE inhibition in HeLa cells, CVB3 97927; assay type: cell-based, coxsackievirus B3; conditions: Enterovirus B, read-out: IC50, cytopathic effect of CVB3 97927
[1] = system: 46 RV serotypes and 14 EV strains; assay: CPE inhibition assays in HeLa cells, panel of 60 RV and EV strains; assay type: cell-based, rhinovirus, enterovirus
CVB3 Nancy wildtype = assay: Plaque reduction assay in HeLa cells, CVB3 Nancy wildtype; assay type: cell-based, coxsackievirus B3; conditions: Enterovirus B, read-out: IC50 plaque inhibition, CVB3 Nancy wildtype
Outline: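 Plaque reduction assay in HeLa cells on wild-type CVB3 Nancy and on compound-resistant variants. The variants were isolated from wild-type pools under 1 μg mL−1 (2.7 μm) test compound, and their amino acid substitutions were identified by genetic characterization. IC50 is taken from plaque inhibition. Means and/or SD come from at least three assays.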

CVB3 Nancy = assay: Mechanism of action, modified plaque reduction assay; assay type: cell-based, coxsackievirus B3; conditions: 0.5 and 1 μM
Plasma stability = assay type: in vitro ADME
Metabolic stability = assay type: in vitro ADME
K+ channel (hERG) = K+ channel (hERG) (Homo sapiens, UniProt Q12809); assay: QT prolongation K+ channel
[2] = system: CYP1A2, CYP2B6, and CYP3A4; assay: Induction of cytochrome P450 isoforms; assay type: in vitro ADME
[3] = system: CYP1A, CYP2B6, CYP2C8, CYP2C9, CYP2C19, CYP2D6, and CYP3A; assay: Inhibition of cytochrome P450 isoforms; assay type: in vitro ADME
[4] = Pharmacokinetics in mice after intragastric administration; assay type: in vivo
Acute toxicity in mice = assay type: in vivo; conditions: no indications of adverse effects
Subacute = assay type: in vivo; conditions: 12.5, 50 and 200 mg kg^−1, 30 days, male BALB/c mice; acute >3 g kg^−1
CVB3 31-1-93 = assay: CVB3-induced chronic myocarditis in NMRI mice; assay type: in vivo; conditions: 100 mg kg^−1 orally twice daily for 7 days

Chain of K+ channel (hERG) (Q12809 whole entry, canonical isoform): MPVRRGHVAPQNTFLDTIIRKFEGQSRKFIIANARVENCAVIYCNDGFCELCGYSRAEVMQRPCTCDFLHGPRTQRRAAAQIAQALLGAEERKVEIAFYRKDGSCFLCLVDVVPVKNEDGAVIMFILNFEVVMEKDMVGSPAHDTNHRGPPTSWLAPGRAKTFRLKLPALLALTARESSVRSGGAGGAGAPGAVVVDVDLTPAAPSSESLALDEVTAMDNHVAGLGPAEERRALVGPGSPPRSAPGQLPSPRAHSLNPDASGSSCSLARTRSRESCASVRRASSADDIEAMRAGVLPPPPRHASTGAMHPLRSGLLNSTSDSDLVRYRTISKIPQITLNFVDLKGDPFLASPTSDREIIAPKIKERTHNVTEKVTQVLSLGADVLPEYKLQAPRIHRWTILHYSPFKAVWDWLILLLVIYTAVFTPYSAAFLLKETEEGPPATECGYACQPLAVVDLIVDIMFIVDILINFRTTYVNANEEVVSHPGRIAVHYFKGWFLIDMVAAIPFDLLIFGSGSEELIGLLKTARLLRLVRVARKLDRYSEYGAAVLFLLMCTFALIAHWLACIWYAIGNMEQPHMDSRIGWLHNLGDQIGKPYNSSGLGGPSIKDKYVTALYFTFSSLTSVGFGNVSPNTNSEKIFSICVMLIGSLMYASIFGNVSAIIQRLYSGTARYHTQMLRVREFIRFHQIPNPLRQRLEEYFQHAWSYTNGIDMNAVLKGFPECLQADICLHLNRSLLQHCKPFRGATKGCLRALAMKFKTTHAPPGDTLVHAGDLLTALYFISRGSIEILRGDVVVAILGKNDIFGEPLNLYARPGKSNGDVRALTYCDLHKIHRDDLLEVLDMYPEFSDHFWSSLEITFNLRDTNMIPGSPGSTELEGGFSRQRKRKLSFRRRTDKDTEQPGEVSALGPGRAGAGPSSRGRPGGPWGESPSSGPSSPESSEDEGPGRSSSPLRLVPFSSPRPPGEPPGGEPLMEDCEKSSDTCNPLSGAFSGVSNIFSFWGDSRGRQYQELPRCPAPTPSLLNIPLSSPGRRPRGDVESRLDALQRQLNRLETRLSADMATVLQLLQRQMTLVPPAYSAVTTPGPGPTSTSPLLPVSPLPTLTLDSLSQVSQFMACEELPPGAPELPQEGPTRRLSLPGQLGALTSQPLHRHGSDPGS

**Q.** With `Nc1nc(-c2ccccc2)nc2[nH]nc(Nc3ccc(C(F)(F)F)cc3)c12` [Compound 36, 3-(4-trifluoromethylphenyl)amino-6-phenylpyrazolo[3,4-d]pyrimidine-4-amine] as the molecule, how does the IC50 (CVB3 Nancy (L1092)) read?
**A.** 160 nM

**Q.** What about the IC50 (CVB3 97927 (I1092)) of the same molecule?
**A.** 1050 nM

**Q.** What about the IC50 ([1]; Enterovirus, HeLa, read-out: IC50 values for high-level pleconaril-resistant viruses) of the same molecule?
**A.** 40 to 640 nM

**Q.** What about the strains inhibited ([1]; of the 60 strains tested, CPE inhibition, HeLa cells) of the same molecule?
**A.** 52

**Q.** What about the IC50 (CVB3 Nancy wildtype) of the same molecule?
**A.** 160 ± 30 nM

**Q.** And the “effect on virus infectivity, incubation with cell-free virus” value (CVB3 Nancy; 1 h at 37 °C, then diluted 1:10^6)?
**A.** strong loss of virus infectivity

**Q.** And the “effect on virus-induced plaque formation, pretreatment of cells” value (CVB3 Nancy; cells pretreated prior to virus inoculation)?
**A.** no effect

**Q.** And the “Plasma stability (human), remaining (%)” value (Plasma stability)?
**A.** 100%

**Q.** And the “Metabolic stability (human liver microsomes), remaining %” value (Metabolic stability)?
**A.** 100%

**Q.** And the “QT prolongation K+ channel (hERG)” value (K+ channel (hERG))?
**A.** low

**Q.** What about the “Induction of CYP1A2, CYP2B6, and CYP3A4” value [2] of the same molecule?
**A.** neither an inducer nor an inhibitor

**Q.** And the “Inhibition of CYP1A, CYP2B6, CYP2C8, CYP2C9, CYP2C19, CYP2D6, and CYP3A” value [3]?
**A.** neither an inducer nor an inhibitor

**Q.** What about the Cl ([4]; mice, 100 mg/kg intragastric) of the same molecule?
**A.** 10.42 mL·h/kg

**Q.** What about the AUC ([4]; mouse, plasma, po, 100 mg/kg) of the same molecule?
**A.** 9600 ng·h/mL

**Q.** And the AUC(0-t) ([4]; mouse, plasma, po, 100 mg/kg)?
**A.** 6420 ng·h/mL

**Q.** What about the MRT ([4]; mouse, plasma, po, 100 mg/kg) of the same molecule?
**A.** 3.54 h

**Q.** What about the Tmax ([4]; mouse, plasma, po, 100 mg/kg) of the same molecule?
**A.** 3 h

**Q.** What about the half-life ([4]; mouse, plasma, po, 100 mg/kg) of the same molecule?
**A.** 3.5 h

**Q.** And the k el ([4]; mouse, plasma, po, 100 mg/kg)?
**A.** 5e-05 s⁻¹

**Q.** What about the Acute toxicity (Acute toxicity in mice) of the same molecule?
**A.** > 3 g/kg

**Q.** And the “acute and chronic toxicological studies, overall finding” value (Subacute)?
**A.** no indications of adverse anatomical, behavioral or physiological effects

**Q.** And the “antiviral effect, treatment started 3 h prior to or 1 and 3 days p. i.” value (CVB3 31-1-93)?
**A.** strong antiviral effect

**Q.** What about the “therapeutic effect, treatment started 7 days p. i.” value (CVB3 31-1-93; start 7 days p. i., results not shown) of the same molecule?
**A.** No therapeutic effect
